# MT1-MMP act inh: MT1-MMP (human) activation inhibition. AID 651647. hit rate 0.061% among 360,000. P50281. HT1080 RFP-PRO-GFP cells, GFP/RFP ratio fluorescence, overnight; percent of plate control window, DMSO zero. GFP/RFP ratio change, % at 20 µM;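 active = GFP/RFP ratio change of at least 30% with cell ATP level not reduced by more than half and red fluorescence within 50% of control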
#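 Assay system – RFP-PRO-GFP reporter HT1080 cells · Compound dosing – single dose of 20 µM compound, 1% DMSO final · Incubation – overnight compound exposure at 37 °C · Measure – GFP/RFP fluorescence ratio · Benchmarks – DMSO wells and RFP-L50D-GFP cells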
# CendR NRP1 mod: modulators of CendR peptide binding to human neuropilin-1 | O14786 | FAM-RPARPAR peptide binding to NRP-1, fluorescence polarization | inhibition, % at 25 µM | hit rate 0.85% among 360,000;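 active = inhibition or corrected inhibition above about 18%, plus a signal ratio from 0.5 to 1.5, limit read from the data, passing the limit was not always enough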
# DAGLB inh: blocks human DAGLB lipase activity. hit rate 0.059% among 340,000. inhibition, % at 5.17 µM. Q8NCG7. HEK293T DAGLB membrane lysate, EnzChek fluorogenic substrate; in the data active = inhibition above about 34%
# Target sequence (Q8NCG7 whole entry, looked up): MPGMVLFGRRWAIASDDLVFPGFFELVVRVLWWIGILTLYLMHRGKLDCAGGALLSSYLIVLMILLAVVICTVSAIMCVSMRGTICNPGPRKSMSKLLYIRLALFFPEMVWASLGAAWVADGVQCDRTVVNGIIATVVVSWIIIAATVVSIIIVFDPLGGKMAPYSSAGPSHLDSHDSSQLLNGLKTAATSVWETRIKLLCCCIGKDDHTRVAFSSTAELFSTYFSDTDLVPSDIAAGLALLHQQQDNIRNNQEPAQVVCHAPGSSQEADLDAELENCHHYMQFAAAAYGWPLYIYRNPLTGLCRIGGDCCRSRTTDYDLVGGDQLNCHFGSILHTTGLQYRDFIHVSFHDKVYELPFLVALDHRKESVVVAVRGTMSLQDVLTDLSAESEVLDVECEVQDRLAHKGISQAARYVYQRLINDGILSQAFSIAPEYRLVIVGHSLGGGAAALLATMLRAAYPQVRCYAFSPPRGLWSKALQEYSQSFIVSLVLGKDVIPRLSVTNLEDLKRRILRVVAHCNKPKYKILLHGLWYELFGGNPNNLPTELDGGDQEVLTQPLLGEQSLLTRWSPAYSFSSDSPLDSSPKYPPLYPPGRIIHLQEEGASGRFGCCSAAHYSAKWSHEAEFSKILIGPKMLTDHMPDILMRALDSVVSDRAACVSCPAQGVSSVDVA
# UCH37 DUB inh: blocks the human deubiquitinase UCH37; purified proteasome/UCH37, Ub-AMC cleavage fluorescence; hit rate 0.33% among 330,000; AID 588478; inhibition, % (concentration not given with the values);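 active = mean inhibition over replicate wells above about 20%, limit read from the data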
#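 Reagent: Ub-AMC substrate; assay system: Proteasome-associated human UCH37 deubiquitinase; controls: no-proteasome and no-compound wells; read-out: % inhibition of Ub-AMC cleavage fluorescence; timing: 30 min preincubation with enzyme, 25 min cleavage at room temperature; signal: AMC fluorescence from Ub-AMC cleavage, excitation 355 nm, emission 460 nm; buffer or medium: Tris-HCl pH 7.4 plus ovalbumin, ATP-MgCl2, DTT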
# CTSL1 counter: counter-screen for PFM18AAP inhibitors: inhibitors of F. hepatica cathepsin L1; recombinant F. hepatica cathepsin L1, Z-Leu-Arg-MCA fluorescence; inhibition, % at 5.96 µM; hit rate 0.49% among 300,000; AID 1906;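 active = inhibition above the mean of all tested compounds plus 3 SD, set per screening campaign, cut at about 17% in these data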
# Numbers stand for hits; i = inactive; nt = no result given. In the library only some 1.5% were active in any assay of this set; here they are far more common.
SMILES,MT1-MMP act inh,CendR NRP1 mod,DAGLB inh,UCH37 DUB inh,CTSL1 counter
CCOc1ccccc1NC(=O)c1oc2ccccc2c1NC(=O)C1CCCO1 (stereo not drawn),i,i,i,i,18
CN(C)c1ccc(C(=O)c2ccccc2C(=O)O)c(O)c1,i,i,i,23,i
Cc1ccc(CN2C(=O)CCC2C(=O)NC2CC2)cc1 (stereo not drawn),i,26,i,i,i
CCOC(=O)C1(Cc2ccccc2)CCN(Cc2cccn2-c2nccs2)CC1,i,33,i,i,i
CN(Cc1ccc2c(c1)CCCN2C)C(=O)[C@H]1O[C@@H](n2ccc(=O)[nH]c2=O)[C@H](O)[C@@H]1O,i,27,nt,nt,nt
O=C1C(Cl)=C(N2CCCCC2)C(=O)N1c1ccccc1,i,i,i,i,54
CCN(CC)S(=O)(=O)c1cccc2nsnc12,i,27,i,i,i
Oc1c(C=C2N=c3ccccc3=N2)sc(=S)n1-c1ccccc1,i,i,i,i,i
COC(=O)c1c(C(=O)OC)c(-c2ccccc2)n2c1CCC2,i,38.3,i,i,i
N#Cc1cc2nc(O)c(O)nc2cc1[N+](=O)[O-],i,i,i,i,i
CC(=O)Nc1cccc(C(=O)/C=C/c2ccco2)c1,i,i,i,i,i
Cc1ccc(NC(=O)c2ccc3c(c2)OCCO3)cc1S(=O)(=O)Nc1cccc(Cl)c1,i,37.3,i,i,i
O=C(c1ccc(-c2ccccc2)cc1)N1CCN(c2ccc3c(c2)C2CC3CCN2C(=O)OCc2ccccc2)CC1 (stereo not drawn),i,32,nt,nt,nt
CN1CCN(c2ccc([N+](=O)[O-])cc2S(=O)(=O)N2CCOCC2)CC1,i,i,i,i,i
CC(C)C(=O)NNC(=O)CSc1ncnc2c1cnn2-c1ccccc1Cl,i,i,i,i,44
O=C(NN=Cc1ccccc1O)c1ccncc1,nt,nt,nt,i,nt
Cc1nc(N)sc1C(=O)NN=Cc1c[nH]c2ccccc12,nt,nt,nt,i,nt
CCC(=NOC(=O)c1ccc(OC(C)C)cc1)c1ccc(C)cc1,nt,nt,nt,i,nt
CC(=O)Oc1cccc(C(=O)Nc2ccccc2C(=O)N2CCCC2)c1,i,20,i,i,i
O=[N+]([O-])c1ccc(-n2nnnc2CN2CCCCC2)cc1,i,24,i,i,i
Clc1ccc(Cl)c(OCc2cc(-c3ccccc3Cl)on2)c1,i,i,i,i,19
COc1ccc(CC(C)=NNC(=S)Nc2ccc(Cl)cc2)cc1,nt,nt,nt,i,nt
CCCCCC[N+](C)(C)CC/C=C1/c2ccccc2Sc2ccc(Cl)cc21,i,i,i,i,i
O=C(NN=Cc1ccccn1)c1ccc([N+](=O)[O-])cc1Cl,nt,nt,nt,i,nt
O=C(C1CCN(S(=O)(=O)c2cccs2)CC1)N1CCCCC1,i,i,i,i,i
SMILES,MT1-MMP act inh,CendR NRP1 mod,DAGLB inh,UCH37 DUB inh,CTSL1 counter
Cc1ccc(-n2c(C)cc(C=NNC(=O)CC(=O)NC(C)C)c2C)cc1,nt,nt,nt,i,nt
CC[C@H](C)[C@@H](COC=O)NC(=O)[C@H]1O[C@@H](n2ccc(N)nc2=O)[C@H](O)[C@@H]1O,i,31,nt,nt,nt
CCN(CC)S(=O)(=O)c1cccc(C(=O)NC(Cc2c[nH]c3ccccc23)c2nnc3n2CCCCC3)c1 (stereo not drawn),i,26,i,i,i
CCn1c(N)nc2c1c(=O)n(C)c(=O)n2C,i,i,i,i,i
COc1ccc(C)cc1NC(=O)COC(=O)C1COc2ccccc2O1 (stereo not drawn),i,i,i,i,nt
COc1cccc2c1OCC/C2=N\NC(=O)COc1ccccc1C,i,31.8,i,nt,i
O=C(O)CCN1C(=O)/C(=C\c2cccc(Oc3ccccc3)c2)SC1=S,i,i,i,21,i
O=c1[nH]c(/C=C\c2ccc(O)cc2)nc(O)c1[N+](=O)[O-],i,i,i,i,i
Nc1nc(NC(=O)c2ccc(F)cc2)ns1,i,i,i,27,i
COc1cc(C(=O)Nc2ccccc2N2CCOCC2)ccc1OCc1c(C)noc1C,i,27,i,i,i
CCOC(=O)c1ccc(N2CCN(C(=O)c3ccccc3)CC2)c(NC(=O)c2ccco2)c1,i,31,i,i,i
COc1ccc(C=NNC(=O)c2cccc(C(=O)NN=Cc3ccc(OC)c(OC)c3)n2)cc1OC,nt,nt,nt,i,nt
Cn1c(=O)c2ccccc2n2c(CCl)nnc12,i,i,i,i,28
CN(C1=C(N2CCOCC2)C(=O)c2ccccc2C1=O)c1ccccc1,i,i,i,i,62
Nn1c(SCc2ccccc2)nc2c(cnn2-c2ccccc2)c1=O,i,22,i,i,i
COc1ccc(-c2cn[nH]c2-c2ccc(OC)cc2O)cc1,i,i,i,i,i
Cc1ccccc1N1C(=O)C(Cl)=C(N2CCOCC2)C1=O,i,i,i,i,i
CCOc1ccc(NC(=O)CN2C(=O)C(C)SC(C)C2=O)cc1 (stereo not drawn),i,25.4,i,i,i
CCN1CCN(C(c2cccs2)C(C)NC(=O)c2ccccc2F)CC1 (stereo not drawn),i,25,i,i,i
CC(=NNC(N)=O)c1ccc(-n2ccnc2)cc1,nt,nt,nt,i,nt
COc1ccc(CNC(=O)CSc2nc3ccc(C)cc3[nH]2)cc1,i,i,i,i,i
CC(=O)c1nn(-c2ccccc2)cc1C(=O)c1ccc(C)cc1,i,i,nt,i,i
Cc1ccc(N=CC2=C(O)CC(c3ccco3)CC2=O)cc1 (stereo not drawn),i,i,i,i,i
Cc1cccc2nc(-c3ccccc3)nc(N3CCC(O)(c4ccc(Cl)cc4)CC3)c12,i,31,i,i,i
CC(C)Oc1ccc(Br)cc1/C=N\NC(N)=S,i,i,i,nt,47
SMILES,MT1-MMP act inh,CendR NRP1 mod,DAGLB inh,UCH37 DUB inh,CTSL1 counter
O=C(C[C@H]1C/C=C\C[C@@H](Cc2ccc(F)cc2)C(=O)O[C@H](c2ccccc2)CNC1=O)NCCO,i,18,i,i,nt
CCn1c(=O)n(CC)c2cc(N3CCCC3)c(NC(=O)c3ccccc3F)cc21,i,i,i,i,i
Cc1cccc(Oc2sc(C(=O)c3ccccc3)c(N)c2C#N)c1,i,31,i,i,i
CCN1CCN(C(c2cccs2)C(C)NC(=O)c2c(F)cccc2F)CC1 (stereo not drawn),i,i,i,i,i
Cc1ccc(C(O)CN2C3=NCCN3c3ccccc32)cc1 (stereo not drawn),i,56,i,i,i
COc1ccc(-c2cc(C#N)nc(Cl)n2)cc1,i,i,i,i,i
O=C(Cn1cc(C(F)(F)F)ccc1=O)NN=Cc1cccc(Cl)c1,nt,nt,nt,i,nt
COc1ccc(-n2c(=O)[nH]cc(C(=O)Nc3ccc4c(c3)OCCO4)c2=O)cc1OC,i,i,i,i,i

# Bioassay records: PubChem BioAssay, several laboratories
